Records with an inconclusive call do not appear.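 Rule for the calls, unless noted: active = inhibition over a set limit, the all-compound mean plus 3 SD, in both replicate runs; inconclusive = over that limit in just one replicate run; inactive = at or under that limit in both runs.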
Assays:
[1] = OD615 S. cerevisiae growth inhibition, permissive medium, pilot counter-assay, permissive growth control for S. cerevisiae lifespan shortening project (AID 705;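 active = growth inhibition above 25% in both replicates, a cutoff set 3 SD above the mean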); settings: OD615, 24 h, at 10 µM, stronger effect = higher value
Summary of the method: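 Test system: Saccharomyces cerevisiae strain carrying genetically modified DeaD replicative-lifespan system; buffer or medium: SC raffinose/galactose permissive medium; dosing: one dose 10 µM, DMSO 0.25% final; times: 24 h exposure, 30 °C; measured by: OD at 615 nm; read-out basis: growth inhibition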

[2] = Restrictive medium S. cerevisiae growth inhibition, OD615, pilot screen of yeast lifespan reduction project, restrictive growth control (AID 706;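 active = growth inhibition above a set limit, 3 SD over mean compound inhibition, in both replicates, cut at about 43% in these data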;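 note: modified DeaD lifespan yeast strain shifted to restrictive glucose medium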); settings: OD615, 48 h, at 10 µM, stronger effect = higher value
Summary of the method: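 material = engineered S. cerevisiae DeaD strain | buffer or medium = glucose-based CSMM-D restrictive medium | dosing = one concentration, 10 µM final, 0.25% DMSO | schedule = 4 h pre-growth plus 48 h compound exposure, 30 °C | detection = OD615 absorbance reading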

[3] = viability gain of MRP-1-high H69AR cells under doxorubicin, pilot screen, MRP-1 activator project, CellTiter-Glo, duplicate (AID 807;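 active = viability increase at or above a cutoff of the median across tested compounds plus 3 SD, cut at about 8.5% in these data, passing the limit was not always enough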;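 note: compound pretreatment 18-22 h then 72 h combined with doxorubicin; 0% = doxorubicin alone and 100% = vehicle without doxorubicin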); settings: H69AR viability with doxorubicin, CellTiter-Glo luminescence; at 10 µM; stronger effect = higher value
[4] = growth suppression of beta-catenin knockout HCT116, pilot screen, human colon tumor cells (AID 823;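 active = cell viability at or below a set limit in both duplicate runs, the limit being the all-compound median minus 4 SD, cut at about 23% in these data, passing the limit was not always enough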;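 note: 0% = wells killed by 20 µM Hyamine and 100% = untreated DMSO cell wells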); settings: CellTiter-Glo, 60 h, at 10 µM, stronger effect = lower value
[5] = growth suppression of PTEN-deleted HCT116, pilot screen, cell-based, HCT116 clonal line, CellTiter-Glo (AID 824;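 active = viability at or below 27.92% in each of two runs, the all-compound median minus 4 SD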;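 note: 0% = 20 µM Hyamine control and 100% = vehicle cell control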); settings: 60 h, at 10 µM, stronger effect = lower value
[6] = inhibitors of the yeast RAM network, pilot screen, dse1pr::URA3 reporter, 5-FOA selection (AID 869);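 note: 0% = DMSO wells with no growth and 100% = 10 µM 1-NA-PP1 with full growth; RAM network block rescues cells from 5-FOA so hits raise OD615 growth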; settings: S. cerevisiae dse1pr::URA3 5-FOA growth, OD615, 2 d; at 10 µM; stronger effect = higher value; strain carries analog-sensitive mutant Cbk1 kinase
[7] = RAM signaling pathway blockade in yeast – S. cerevisiae, Pdr1DBD-CYC8 efflux-inhibited sensitized strain, primary screen (AID 1298;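 active = RAM network inhibition above 8.4% in each of two replicates, 3 SD over the compound average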;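 note: 0% = DMSO untreated cells without growth and 100% = 10 µM 1-NA-PP1 full growth; higher means more yeast growth rescued from 5-FOA killing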); settings: S. cerevisiae cbk1-as DSE1-URA3 strain, 5-FOA growth OD615, 2 d; at 50 µM; stronger effect = higher value

CN(CC(=O)N1CCCCCC1)S(=O)(=O)c1cccc2cccnc12
inactive: growth inhibition [1] -6.24% | growth inhibition [2] -27% | viability increase [3] -4.51% | viability [4] 101% | viability [5] 82% | inhibition [6] 2.14% | RAM network inhibition [7] -1.18%

Cn1c(Cn2c(=O)sc3ccccc32)nnc1SCC(=O)N1CCCc2ccccc21
inactive: growth inhibition [1] -4.97% | growth inhibition [2] 0.455% | viability increase [3] -3.71% | viability [4] 96.5% | viability [5] 95.1% | inhibition [6] 1.82% | RAM network inhibition [7] 6.16%

CCOc1ccccc1C1C(C(=O)Nc2ccccc2OC)=C(C)Nc2nc(CCCO)nn21 (configuration not stated)
inactive: growth inhibition [1] -20.1% | growth inhibition [2] -8.73% | viability increase [3] -3.55% | viability [4] 89.5% | viability [5] 88% | inhibition [6] 1.01% | RAM network inhibition [7] 4.4%

Cc1ccc(-c2nc(NC(=O)CSc3nnc4scc(-c5ccccc5)n34)ns2)cc1
inactive: growth inhibition [1] 0.135% | growth inhibition [2] 0.99% | viability increase [3] 1.17% | viability [4] 74% | viability [5] 66.8% | inhibition [6] 2.42% | RAM network inhibition [7] 5.6%

Cn1c(C(=O)Nc2ccc3c(c2)OCCO3)cc2c(=O)n(C)c3ccccc3c21
inactive: growth inhibition [1] -14.2% | growth inhibition [2] -2.83% | viability increase [3] -7.31% | viability [4] 72.5% | viability [5] 64.3% | inhibition [6] 1.94% | RAM network inhibition [7] 4.95%

Cc1csc(=NC(=O)c2ccccc2)n1Cc1ccco1
inactive: growth inhibition [1] -16.8% | growth inhibition [2] -36% | viability increase [3] -2.24% | viability [4] 87.9% | viability [5] 89.9% | inhibition [6] 1.38% | RAM network inhibition [7] 3.14%

COc1ccc(C(=O)N2CCN(c3ccc(C)cc3)CC2)cc1OC
inactive: growth inhibition [1] -10.4% | growth inhibition [2] -14.2% | viability increase [3] -1.27% | viability [4] 103% | viability [5] 90.2% | inhibition [6] 0.81% | RAM network inhibition [7] 3.75%

CC(C)(C)NC(=O)Cn1c(=O)oc2cc(S(=O)(=O)N3CCc4ccccc43)ccc21
inactive: growth inhibition [1] 0.45% | growth inhibition [2] -12.1% | viability increase [3] -3.16% | viability [4] 90% | viability [5] 89.5% | inhibition [6] 0.05% | RAM network inhibition [7] 7.21%

CC(C)Sc1oc(-c2ccco2)nc1S(=O)(=O)c1ccc(F)cc1
inactive: growth inhibition [1] -5.61% | growth inhibition [2] -0.07% | viability increase [3] -2.29% | viability [4] 94% | viability [5] 89.8% | inhibition [6] 1.54% | RAM network inhibition [7] 6.36%

CCn1c(=O)cc(O)c2ccccc21
inactive: growth inhibition [1] 1.77% | growth inhibition [2] -10.1% | viability increase [3] -1.68% | viability [4] 99% | viability [5] 94% | inhibition [6] 2.01% | RAM network inhibition [7] 1.28%

Cn1c(=O)cc(N2CCCCC2)[nH]c1=O
inactive: growth inhibition [1] -15.3% | growth inhibition [2] -7.48% | viability increase [3] -0.1% | viability [4] 111% | viability [5] 97% | inhibition [6] 1.59% | RAM network inhibition [7] -0.8%

Cc1cc(NC(=O)CSCCc2ccncc2)no1
inactive: growth inhibition [1] -9.54% | growth inhibition [2] -5.15% | viability increase [3] -0.06% | viability [4] 99.7% | viability [5] 105% | inhibition [6] 0.675% | RAM network inhibition [7] 1.27%

COc1ccc(CC(=O)c2ccc(O)cc2O)cc1OC
inactive: growth inhibition [1] -6.46% | growth inhibition [2] -7.7% | viability increase [3] -3.53% | viability [4] 95.6% | viability [5] 89.2% | inhibition [6] 1.26% | RAM network inhibition [7] 2.27%

Cc1ccc(C(=O)N(Cc2nc(-c3ccc(C)cc3)no2)C(C)C)cc1
inactive: growth inhibition [1] -14.3% | growth inhibition [2] -18.5% | viability increase [3] 0.77% | viability [4] 100% | viability [5] 94.5% | inhibition [6] 1.33% | RAM network inhibition [7] 5.26%

COCc1cc(C)nc(SCC(=O)Nc2cccc3cccnc23)c1C#N
inactive: growth inhibition [1] -15.3% | growth inhibition [2] -12.6% | viability increase [3] -1.44% | viability [4] 88.1% | viability [5] 86.4% | inhibition [6] 1.2% | RAM network inhibition [7] 8.57%

O=C(c1csc2c1CCCC2)n1cccn1
inactive: growth inhibition [1] 13.2% | growth inhibition [2] 15.7% | viability increase [3] -0.86% | viability [4] 98.7% | viability [5] 106% | inhibition [6] 1.69% | RAM network inhibition [7] -0.11%

O=C(CCNS(=O)(=O)c1cccc2nsnc12)NC1CCN(Cc2ccccc2)CC1
inactive: growth inhibition [1] -3.28% | growth inhibition [2] -9.7% | viability increase [3] -2.01% | viability [4] 87% | viability [5] 89% | inhibition [6] -0.175% | RAM network inhibition [7] 5.02%

O=C(NCCC1=CCCCC1)C1CCCN(S(=O)(=O)c2cccnc2)C1 (configuration not stated)
inactive: growth inhibition [1] -1.48% | growth inhibition [2] 3.42% | viability increase [3] 0.1% | viability [4] 95.8% | viability [5] 101% | inhibition [6] 1.75% | RAM network inhibition [7] 1.4%

CCn1c(-c2ccccc2O)n[nH]c1=S
inactive: growth inhibition [1] 1.96% | growth inhibition [2] 25.6% | viability increase [3] -0.52% | viability [4] 93.7% | viability [5] 95.4% | inhibition [6] -0.54% | RAM network inhibition [7] 0.81%

Cc1c(C(=O)NCc2ccccc2)oc2ccc(S(=O)(=O)N3CCCC3)cc12
inactive: growth inhibition [1] -11.4% | growth inhibition [2] 3.53% | viability increase [3] -2.64% | viability [4] 97% | viability [5] 93.1% | inhibition [6] 1.49% | RAM network inhibition [7] 2.93%

O=C(Nc1ccc(Br)cc1F)c1ccncc1
inactive: growth inhibition [1] -7.26% | growth inhibition [2] -13.4% | viability increase [3] 1.37% | viability [4] 97% | viability [5] 98.6% | inhibition [6] 2.7% | RAM network inhibition [7] 5.07%

O=C(Cn1nc(Cc2cccnc2)c2ccccc2c1=O)NCc1ccc2c(c1)OCO2
inactive: growth inhibition [1] 1.71% | growth inhibition [2] 5.04% | viability increase [3] -1.57% | viability [4] 97% | viability [5] 94.7% | inhibition [6] 0.55% | RAM network inhibition [7] -0.05%

O=C1c2cccnc2C(=O)N1Cc1ccccc1
inactive: growth inhibition [1] -1.31% | growth inhibition [2] -3.01% | viability increase [3] -0.58% | viability [4] 101% | viability [5] 101% | inhibition [6] 0.015% | RAM network inhibition [7] 0.79%

O=C(Cc1cccs1)Nc1nnc(-c2ccncc2)s1
inactive: growth inhibition [1] -0.91% | growth inhibition [2] 3.21% | viability increase [3] 2.53% | viability [4] 108% | viability [5] 98.8% | inhibition [6] 0.38% | RAM network inhibition [7] 0.83%

CCCc1ccc(-c2ccc(C(=O)O)cc2)nc1
inactive: growth inhibition [1] 8.77% | growth inhibition [2] 5.22% | viability increase [3] -3.24% | viability [4] 101% | viability [5] 95.9% | inhibition [6] -0.425% | RAM network inhibition [7] -2.78%

CCOc1ccc(C(=O)CCNC(Cc2cnc[nH]2)C(=O)O)cc1 (configuration not stated)
inactive: growth inhibition [1] 5.56% | growth inhibition [2] 8.23% | viability increase [3] -2.31% | viability [4] 95.1% | viability [5] 92.7% | inhibition [6] 2.15% | RAM network inhibition [7] 4.96%

O=C(C1CC1)N1CCc2cc(Br)cc(S(=O)(=O)NCCCN3CCCC3)c21
inactive: growth inhibition [1] -9.22% | growth inhibition [2] -4.36% | viability increase [3] -2.47% | viability [4] 87.6% | viability [5] 86.3% | inhibition [6] 0.08% | RAM network inhibition [7] 5.37%

CCOC(=O)c1ccc(N2CSC3=C(C#N)C(c4ccc(OC)cc4OC)CC(=O)N3C2)cc1 (configuration not stated)
inactive: growth inhibition [1] 6.21% | growth inhibition [2] 24.4% | viability increase [3] -4.16% | viability [4] 92.3% | viability [5] 93.2% | inhibition [6] 2.44% | RAM network inhibition [7] 1.72%

CCOC(=O)N1CCC(NC(=O)Cn2nc(Cc3ccncc3)c3ccccc3c2=O)CC1
inactive: growth inhibition [1] -6.68% | growth inhibition [2] 3.71% | viability increase [3] -0.79% | viability [4] 94% | viability [5] 95.7% | inhibition [6] -0.58% | RAM network inhibition [7] 0.52%

Cc1cc(Nc2ccc3c(c2)OCCO3)n2nc(C)nc2n1
inactive: growth inhibition [1] -5.2% | growth inhibition [2] 11.4% | viability increase [3] -2.09% | viability [4] 106% | viability [5] 102% | inhibition [6] 2.84% | RAM network inhibition [7] 1.45%

CCc1ccc(NC(=O)c2cnc3n(c2=O)CCS3)cc1
inactive: growth inhibition [1] -1.06% | growth inhibition [2] 0.895% | viability increase [3] -2.9% | viability [4] 95.2% | viability [5] 85.9% | inhibition [6] 2.82% | RAM network inhibition [7] 0.15%

COc1nc(Nc2ccc3c(c2)OCO3)nc(OC)n1
inactive: growth inhibition [1] -22% | growth inhibition [2] -10.4% | viability increase [3] -2.8% | viability [4] 102% | viability [5] 93.6% | inhibition [6] 3.51% | RAM network inhibition [7] 4.7%

O=C(CCc1nc2ccccc2[nH]1)NCc1ccc2c(c1)OCO2
inactive: growth inhibition [1] -8.32% | growth inhibition [2] -4.06% | viability increase [3] -2.13% | viability [4] 97.8% | viability [5] 91.7% | inhibition [6] 2.1% | RAM network inhibition [7] 1.84%

O=c1cc(O)c2c(=O)n(-c3ccccc3)c3ccccc3c2o1
inactive: growth inhibition [1] 8.67% | growth inhibition [2] 4.96% | viability increase [3] -4.59% | viability [4] 98.3% | viability [5] 87.1% | inhibition [6] 0.67% | RAM network inhibition [7] 0.42%

O=C(Cn1nc(-c2ccc(Cl)cc2)ccc1=O)NCCN1CCOCC1
inactive: growth inhibition [1] -3.21% | growth inhibition [2] -12.3% | viability increase [3] -1.27% | viability [4] 100% | viability [5] 100% | inhibition [6] 0.355% | RAM network inhibition [7] 7.69%

O=c1sc(N2CCN(c3ccccc3F)CC2)nc2ccsc12
inactive: growth inhibition [1] -7.07% | growth inhibition [2] -8.01% | viability increase [3] -1.94% | viability [4] 85.3% | viability [5] 81.9% | inhibition [6] 3.63% | RAM network inhibition [7] 7.46%

— PubChem BioAssay
